From ChEMBL document CHEMBL1275515, “CYP56 (Dit2p) in Candida albicans: characterization and investigation of its role in growth and antifungal drug susceptibility” (Antimicrob Agents Chemother, 2008)
In brackets after ≈: the same amount, converted by molar mass.

What was measured:
Candida albicans [1] = assay: Antimicrobial activity against wild type Candida albicans SC5314 by Etest method; type: functional
Candida albicans [2] = assay: Antimicrobial activity against Candida albicans YNM11 harboring cyp56delta::FRT/cyp56::FRT mutant gene by Etest method; type: functional
[3] = Binding affinity to Candida albicans CYP56 by spectrophotometry
Procedure, shortened: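 His-tagged C. albicans CYP56 was expressed in E. coli BL21(DE3) and purified on Ni2+-NTA agarose, then used at 2 μM. Azole in DMSO was titrated stepwise (23–684 nM across the drugs), scanning 350–500 nm. Kd was taken from ΔA430-412 versus azole concentration by Levenberg-Marquardt nonlinear regression of the Hill equation.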

Candida albicans [4] = assay: Binding affinity to Candida albicans CYP56 assessed as dissociation constant for enzyme-substrate complex by spectrophotometry
Procedure, shortened: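 His-tagged CYP56 expressed in E. coli BL21(DE3) and Ni2+-NTA purified; 2 μM enzyme in 0.1 M potassium phosphate (pH 7.4) with 20% glycerol. N-formyl tyrosine titrated from 26 to 253 μM, with spectra read at 320–470 nm until saturation. ΔA390-412 fitted to the Hill equation by nonlinear regression. A Hill plot gave ks (enzyme–substrate dissociation constant) and Hill number.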

Candida albicans [5] = assay: Antimicrobial activity against Candida albicans YNM12 harboring cyp56delta::FRT/cyp56::FRT/RP10-CYP56 mutant gene by Etest method; type: functional

Row | Structure (SMILES) | MIC80 (Candida albicans [1]) | MIC80 (Candida albicans [2]) | Kd [3] | also measured
1 | OC(Cn1cncn1)(Cn1cncn1)c1ccc(F)cc1F [FLUCONAZOLE] | 0.06 µg/mL (≈ 0.196 µM) | 0.06 µg/mL (≈ 0.196 µM) | 230 nM | 
2 | O=CN[C@@H](Cc1ccc(O)cc1)C(=O)O |  |  |  | Ks (Candida albicans [4]): 26 µM
3 | C[C@@H](c1ncncc1F)[C@](O)(Cn1cncn1)c1ccc(F)cc1F [VORICONAZOLE] | 0.007 µg/mL (≈ 0.02 µM) | 0.007 µg/mL (≈ 0.02 µM) | 510 nM | 
4 | CC[C@H](C)C[C@H](C)CCCCCCCCC(=O)N[C@H]1C[C@@H](O)[C@@H](NCCN)NC(=O)[C@@H]2[C@@H](O)CCN2C(=O)[C@H]([C@H](O)CCN)NC(=O)[C@H]([C@H](O)[C@@H](O)c2ccc(O)cc2)NC(=O)[C@@H]2C[C@@H](O)CN2C(=O)[C@H]([C@@H](C)O)NC1=O [CASPOFUNGIN] | 0.015 µg/mL (≈ 0.0137 µM) |  |  | MIC80 (Candida albicans [5]): 0.03 µg/mL (≈ 0.0274 µM)
5 | C[C@@H]1[C@H](O)[C@@H](C)/C=C/C=C/C=C/C=C/C=C/C=C/C=C/[C@H](O[C@@H]2O[C@H](C)[C@@H](O)[C@H](N)[C@@H]2O)C[C@@H]2O[C@](O)(C[C@@H](O)C[C@@H](O)[C@H](O)CC[C@@H](O)C[C@@H](O)CC(=O)O[C@H]1C)C[C@H](O)[C@H]2C(=O)O [AMPHOTERICIN B] |  |  |  | MIC (Candida albicans [1]): 1 µg/mL (≈ 1.08 µM); MIC (Candida albicans [2]): 1 µg/mL (≈ 1.08 µM)
6 | CCC(C)n1ncn(-c2ccc(N3CCN(c4ccc(OCC5COC(Cn6cncn6)(c6ccc(Cl)cc6Cl)O5)cc4)CC3)cc2)c1=O (configuration not stated) [ITRACONAZOLE] |  |  | 100 nM | 
